Laboratory results reported in ChEMBL document CHEMBL5303300, “EUbOPEN Chemogenomics Library - Multiplex” (2023).
Where “and” joins values, the source holds several entries; their conditions need not be identical. Equal values may be shown once.

Tested on: Fibroblast
Assay: Multiplex assay against human fibroblast
Type: toxicity, cell-based
Settings: number of replicates 2
How it was run: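 Per cents of healthy-nucleus cells form the tubulin, mitochondrial-mass and membrane-permeability phenotype values. Live cells were stained at seeding with Hoechst33342, BioTracker Green Microtubule Cytoskeleton Dye, MitoTracker Red and Annexin V Alexa Fluor 680. After compound addition they were imaged on a CQ1 microscope at 37°C and 5% CO2, and CellPathfinder machine-learning gating split them into Hoechst high-intensity objects or normal cells, normal cells into healthy, pyknosed or fragmented nuclei, and pyknosed cells into mitotic or apoptotic.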

[1] = 12 h, 1 µM, compound concentration 1 uM
[2] = 12 h, 10 µM, compound concentration 10 uM
[3] = 24 h, 1 µM, compound concentration 1 uM
[4] = 24 h, 10 µM, compound concentration 10 uM
[5] = 48 h, 1 µM, compound concentration 1 uM
[6] = 48 h, 10 µM, compound concentration 10 uM

SMILES: CC(C)S(=O)(=O)c1ccccc1Nc1nc(N[C@@H]2CCCN(CCCCCCCNC(=O)COc3cccc4c3C(=O)N(C3CCC(=O)NC3=O)C4=O)C2)ncc1Cl (stereo partly specified)
- Population Apoptotic (%) [1]: 55% and 64%
- Population Fragmented Nuclei (%) [1]: 12% and 11%
- Population Healthy Nuclei (%) [1]: 50%
- Population Hoechst High Intensity Objects (%) [1]: 0%
- Population Membrane Permeable-Phenotype (%) [1]: 15% and 11%
- Population Mitochondria Different-Phenotype (%) [1]: 4% and 2%
- Population Mitotic Cells (%) [1]: 44% and 35%
- Population Normal (%) [1]: 100%
- Population Pyknosed Nuclei (%) [1]: 37% and 38%
- Population Tubulin-Different-Phenotype (%) [1]: 40% and 37%
- Total Cell Count [1]: 181 and 196
- Population Apoptotic (%) [2]: 65% and 48%
- Population Fragmented Nuclei (%) [2]: 12% and 16%
- Population Healthy Nuclei (%) [2]: 42% and 33%
- Population Hoechst High Intensity Objects (%) [2]: 0% and 1%
- Population Membrane Permeable-Phenotype (%) [2]: 56% and 36%
- Population Mitochondria Different-Phenotype (%) [2]: 22% and 30%
- Population Mitotic Cells (%) [2]: 34% and 52%
- Population Normal (%) [2]: 99% and 98%
- Population Pyknosed Nuclei (%) [2]: 44% and 49%
- Population Tubulin-Different-Phenotype (%) [2]: 72% and 32%
- Total Cell Count [2]: 231 and 205
- Population Apoptotic (%) [3]: 68% and 83%
- Population Fragmented Nuclei (%) [3]: 10%
- Population Healthy Nuclei (%) [3]: 51%
- Population Hoechst High Intensity Objects (%) [3]: 0%
- Population Membrane Permeable-Phenotype (%) [3]: 7% and 4%
- Population Mitochondria Different-Phenotype (%) [3]: 9% and 4%
- Population Mitotic Cells (%) [3]: 31% and 16%
- Population Normal (%) [3]: 99% and 100%
- Population Pyknosed Nuclei (%) [3]: 37%
- Population Tubulin-Different-Phenotype (%) [3]: 27% and 15%
- Total Cell Count [3]: 171 and 175
- Population Apoptotic (%) [4]: 74% and 79%
- Population Fragmented Nuclei (%) [4]: 13% and 14%
- Population Healthy Nuclei (%) [4]: 32% and 33%
- Population Hoechst High Intensity Objects (%) [4]: 1%
- Population Membrane Permeable-Phenotype (%) [4]: 32% and 19%
- Population Mitochondria Different-Phenotype (%) [4]: 36% and 39%
- Population Mitotic Cells (%) [4]: 26% and 20%
- Population Normal (%) [4]: 98%
- Population Pyknosed Nuclei (%) [4]: 53% and 51%
- Population Tubulin-Different-Phenotype (%) [4]: 68% and 75%
- Total Cell Count [4]: 188 and 232
- Population Apoptotic (%) [5]: 63% and 73%
- Population Fragmented Nuclei (%) [5]: 15% and 12%
- Population Healthy Nuclei (%) [5]: 44% and 43%
- Population Hoechst High Intensity Objects (%) [5]: 0%
- Population Membrane Permeable-Phenotype (%) [5]: 18% and 9%
- Population Mitochondria Different-Phenotype (%) [5]: 5% and 8%
- Population Mitotic Cells (%) [5]: 36% and 26%
- Population Normal (%) [5]: 99% and 100%
- Population Pyknosed Nuclei (%) [5]: 40% and 43%
- Population Tubulin-Different-Phenotype (%) [5]: 31% and 36%
- Total Cell Count [5]: 173 and 163
- Population Apoptotic (%) [6]: 79% and 83%
- Population Fragmented Nuclei (%) [6]: 17% and 13%
- Population Healthy Nuclei (%) [6]: 36% and 32%
- Population Hoechst High Intensity Objects (%) [6]: 2% and 0%
- Population Membrane Permeable-Phenotype (%) [6]: 36% and 34%
- Population Mitochondria Different-Phenotype (%) [6]: 14% and 22%
- Population Mitotic Cells (%) [6]: 20% and 16%
- Population Normal (%) [6]: 97% and 99%
- Population Pyknosed Nuclei (%) [6]: 46% and 53%
- Population Tubulin-Different-Phenotype (%) [6]: 73% and 60%
- Total Cell Count [6]: 196 and 232

SMILES: Cn1cc(-c2ccc(-c3cncc(Cl)c3N3CCC4(CCNC4=O)CC3)cc2)cn1
- Population Apoptotic (%) [1]: 34% and 44%
- Population Fragmented Nuclei (%) [1]: 3% and 11%
- Population Healthy Nuclei (%) [1]: 66% and 70%
- Population Hoechst High Intensity Objects (%) [1]: 0%
- Population Membrane Permeable-Phenotype (%) [1]: 9% and 5%
- Population Mitochondria Different-Phenotype (%) [1]: 0% and 2%
- Population Mitotic Cells (%) [1]: 66% and 55%
- Population Normal (%) [1]: 100%
- Population Pyknosed Nuclei (%) [1]: 30% and 18%
- Population Tubulin-Different-Phenotype (%) [1]: 22% and 16%
- Total Cell Count [1]: 162 and 230
- Population Apoptotic (%) [2]: 25% and 39%
- Population Fragmented Nuclei (%) [2]: 14% and 11%
- Population Healthy Nuclei (%) [2]: 67% and 71%
- Population Hoechst High Intensity Objects (%) [2]: 0%
- Population Membrane Permeable-Phenotype (%) [2]: 18% and 13%
- Population Mitochondria Different-Phenotype (%) [2]: 3% and 4%
- Population Mitotic Cells (%) [2]: 74% and 60%
- Population Normal (%) [2]: 100%
- Population Pyknosed Nuclei (%) [2]: 17% and 16%
- Population Tubulin-Different-Phenotype (%) [2]: 84% and 65%
- Total Cell Count [2]: 196 and 203
- Population Apoptotic (%) [3]: 45% and 50%
- Population Fragmented Nuclei (%) [3]: 7% and 13%
- Population Healthy Nuclei (%) [3]: 38% and 57%
- Population Hoechst High Intensity Objects (%) [3]: 0%
- Population Membrane Permeable-Phenotype (%) [3]: 21% and 8%
- Population Mitochondria Different-Phenotype (%) [3]: 3% and 2%
- Population Mitotic Cells (%) [3]: 54% and 49%
- Population Normal (%) [3]: 99%
- Population Pyknosed Nuclei (%) [3]: 53% and 28%
- Population Tubulin-Different-Phenotype (%) [3]: 41% and 21%
- Total Cell Count [3]: 157 and 229
- Population Apoptotic (%) [4]: 44% and 56%
- Population Fragmented Nuclei (%) [4]: 24% and 22%
- Population Healthy Nuclei (%) [4]: 62% and 64%
- Population Hoechst High Intensity Objects (%) [4]: 0%
- Population Membrane Permeable-Phenotype (%) [4]: 15% and 7%
- Population Mitochondria Different-Phenotype (%) [4]: 8% and 7%
- Population Mitotic Cells (%) [4]: 55% and 43%
- Population Normal (%) [4]: 99% and 100%
- Population Pyknosed Nuclei (%) [4]: 13% and 12%
- Population Tubulin-Different-Phenotype (%) [4]: 82% and 73%
- Total Cell Count [4]: 204 and 232
- Population Apoptotic (%) [5]: 69% and 58%
- Population Fragmented Nuclei (%) [5]: 8% and 20%
- Population Healthy Nuclei (%) [5]: 50% and 57%
- Population Hoechst High Intensity Objects (%) [5]: 0% and 1%
- Population Mitochondria Different-Phenotype (%) [5]: 1% and 2%
- Population Mitotic Cells (%) [5]: 30% and 41%
- Population Normal (%) [5]: 99% and 98%
- Population Pyknosed Nuclei (%) [5]: 40% and 22%
- Population Tubulin-Different-Phenotype (%) [5]: 47% and 22%
- Total Cell Count [5]: 154 and 211
- Population Apoptotic (%) [6]: 66% and 69%
- Population Fragmented Nuclei (%) [6]: 19% and 22%
- Population Healthy Nuclei (%) [6]: 67% and 66%
- Population Hoechst High Intensity Objects (%) [6]: 0%
- Population Membrane Permeable-Phenotype (%) [6]: 9% and 2%
- Population Mitochondria Different-Phenotype (%) [6]: 11%
- Population Mitotic Cells (%) [6]: 33% and 30%
- Population Normal (%) [6]: 99%
- Population Pyknosed Nuclei (%) [6]: 12% and 10%
- Population Tubulin-Different-Phenotype (%) [6]: 66% and 68%
- Total Cell Count [6]: 210 and 211
